PMC10928719 (ACS Infectious Diseases, 2024)
Where two headings read alike, the source gives them in different places.

What was measured:
[1] = tested on: HIV-1 vector with IN mutant G140S/Q148H; experiment: Single-round infection assay, IN mutant G140S/Q148H; type: cell-based; settings: Human immunodeficiency virus 1, read-out: EC50 G140S/Q148H
How it was run: (§1)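 293 cells were co-transfected by calcium phosphate with pNLNgoMIVR–ΔLUC (16 μg; WT or IN mutant) plus pHCMV-g (4 μg) and washed ~6 h later. Supernatant was harvested 48 h later, clarified, filtered and diluted. HOS cells (4000/well) were pretreated 3 h at 37 °C with test compound (11 dilutions, 5 μM–0.0001 μM), then infected for 48 h. Luciferase was read and EC50 fitted by nonlinear regression.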

[2] = tested on: human osteosarcoma (HOS) cells; experiment: Cellular cytotoxicity; type: cell-based; settings: 50% reduction in the level of ATP in HOS cells, 48 h
How it was run: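 HOS cells grown in DMEM with 5% FBS, 5% newborn calf serum and penicillin/streptomycin, then seeded at 4000 cells/well the day before the assay. Test compound was added over 250 μM to 0.05 μM and cells were held at 37 °C for 48 h. ATP luminescence reagent was read after 20 min at room temperature. CC50 came from a nonlinear regression fit.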

[3] = tested on: HIV-1 vector with IN mutant N155H; experiment: Single-round infection assay, IN mutant N155H; type: cell-based; settings: Human immunodeficiency virus 1, read-out: EC50 N155H
How it was run: as §1

[4] = tested on: HIV-1 vector with wild-type (WT) IN; experiment: Single-round infection assay, viral construct with WT IN; type: cell-based; settings: read-out: EC50 WT, single-round HIV-1 vector, HOS cells
How it was run: as §1

[5] = tested on: HIV-1 vector with IN mutant S230N; experiment: Single-round infection assay, IN mutant S230N; type: cell-based; settings: read-out: EC50 S230N, single-round HIV-1 vector
How it was run: as §1

[6] = tested on: HIV-1 vector with IN mutant R263K; experiment: Single-round infection assay, IN mutant R263K; type: cell-based; settings: read-out: EC50 R263K, single-round HIV-1 vector
How it was run: as §1

[7] = tested on: HIV-1 vector with IN mutant G140S/Q148H; settings: single-round infection assays; cited from earlier work
[8] = tested on: HIV-1 vector with wild-type (WT) IN; settings: read-out: EC50 WT, single-round HIV-1 vector, previously reported ref 46; cited from earlier work
[9] = tested on: HIV-1 vector with IN mutant G118R; settings: single-round infection assays; cited from earlier work
[10] = tested on: HIV-1 vector with IN mutant R263K; settings: single-round infection assays; cited from earlier work
[11] = tested on: HIV-1 vector with IN mutant G118R; experiment: Single-round infection assay, IN mutant G118R; type: cell-based; settings: for resistance / loss of potency against G118R mutant: our single-round infection assays
How it was run: as §1

[12] = tested on: HIV-1 vector with IN mutant L74M/G140C/Q148R; experiment: Single-round infection assay, IN mutant L74M/G140C/Q148R; type: cell-based; settings: Human immunodeficiency virus 1, read-out: EC50 L74M/G140C/Q148R
How it was run: (§2)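 Vector carrying the mutant IN was made by calcium phosphate co-transfection of 293 cells with pNLNgoMIVR–ΔLUC (16 μg) and pHCMV-g (4 μg); supernatant was collected 48 h after washing. HOS cells were exposed 3 h at 37 °C to test compound (11 dilutions, 5 μM–0.0001 μM), then infected for 48 h. Luciferase luminescence gave EC50 by nonlinear regression; n = 4 independent experiments, each in triplicate.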

[13] = biological target: Sso7d IN (HIV-1 integrase) (UniProt P12497+P39476); experiment: In vitro IN strand transfer assay; type: biochemical
[14] = tested on: HIV-1 vector with IN mutant T97A/G140S/Q148H; experiment: Single-round infection assay, IN mutant T97A/G140S/Q148H; type: cell-based; settings: Human immunodeficiency virus 1, read-out: EC50 T97A/G140S/Q148H
How it was run: as §2

[15] = tested on: HIV-1 vector with IN mutant E138K/Q148K; experiment: Single-round infection assay, IN mutant E138K/Q148K; type: cell-based; settings: Human immunodeficiency virus 1, read-out: EC50 E138K/Q148K
How it was run: as §2

[16] = tested on: HIV-1 vector with IN mutant G140S/Q148R; experiment: Single-round infection assay, IN mutant G140S/Q148R; type: cell-based; settings: Human immunodeficiency virus 1, read-out: EC50 G140S/Q148R
How it was run: as §2

[17] = tested on: HIV-1 vector with IN mutant E138K/G140C/Q148R; experiment: Single-round infection assay, IN mutant E138K/G140C/Q148R; type: cell-based; settings: Human immunodeficiency virus 1, read-out: EC50 E138K/G140C/Q148R
How it was run: as §2

[18] = tested on: HIV-1 vector with IN mutant G140A/Q148K; experiment: Single-round infection assay, IN mutant G140A/Q148K; type: cell-based; settings: Human immunodeficiency virus 1, read-out: EC50 G140A/Q148K
How it was run: as §2

[19] = tested on: HIV-1 vector with IN mutant E138A/G140S/Q148H; experiment: Single-round infection assay, IN mutant E138A/G140S/Q148H; type: cell-based; settings: Human immunodeficiency virus 1, read-out: EC50 E138A/G140S/Q148H
How it was run: as §2

[20] = tested on: HIV-1 vector with IN mutant E138K/G140S/Q148H; experiment: Single-round infection assay, IN mutant E138K/G140S/Q148H; type: cell-based; settings: Human immunodeficiency virus 1, read-out: EC50 E138K/G140S/Q148H
How it was run: as §2

[21] = tested on: HIV-1 vector with IN mutant E138K/G140A/Q148K; experiment: Single-round infection assay, IN mutant E138K/G140A/Q148K; type: cell-based; settings: Human immunodeficiency virus 1, read-out: EC50 E138K/G140A/Q148K
How it was run: as §2

With `O=C(NCc1ccc(F)cc1F)c1cn2cc[nH]c(=O)c2c(O)c1=O` [6a] the EC50 [1] was over 5000 nM, the CC50 [2] was 150000 ± 19900 nM and the EC50 [3] was 457 ± 21 nM.
In the case of `CC(C)=CCC/C(C)=C/Cn1ccn2cc(C(=O)NCc3ccc(F)cc3F)c(=O)c(O)c2c1=O` [6m], the EC50 [1] is reported as 365 ± 43.3 nM, the EC50 [4] is reported as 38.9 ± 6.7 nM and the EC50 [3] is reported as 81.6 ± 7.6 nM.
With `CC(C)CCCC(C)CCN1CCn2cc(C(=O)NCc3ccc(F)cc3F)c(=O)c(O)c2C1=O` (centres unmarked) [7m] the EC50 [1] was 109 ± 20.5 nM, the EC50 [5] was 41.8 ± 4.2 nM and the EC50 [4] was 21.4 ± 2.5 nM. For the same compound, the EC50 [3] was 25.6 ± 4.2 nM.
`O=C(NCc1ccc(F)cc1F)c1cn2c(c(O)c1=O)C(=O)NCC2` [7a] gave an EC50 [1] of over 5000 nM and an EC50 [6] of 148 ± 36.5 nM.
For `C[C@@H]1CCO[C@H]2Cn3cc(C(=O)NCc4ccc(F)cc4F)c(=O)c(O)c3C(=O)N12` [DTG, dolutegravir], the “reduction in susceptibility relative to WT, G140S/Q148H” value [7] is listed as 2 fold, the EC50 [8] is listed as 2.6 ± 0.3 nM and the “reduction in susceptibility relative to WT, G118R” value [9] is listed as over 5 fold. The “reduction in susceptibility relative to WT, R263K” value [10] was 2 fold and the “resistance / loss of potency against G118R mutant” value (“resistance / loss of potency” below) [11] was 9 ×.
With `C[C@H]1CO[C@@H]2Cn3cc(C(=O)NCc4ccc(F)cc4F)c(=O)c(O)c3C(=O)N12` [CAB, cabotegravir] the EC50 [12] was 220 ± 41.2 nM, the IC50 [13] was 381 nM and the EC50 [14] was 43.7 ± 4.2 nM. The EC50 [15] was 772 ± 72.2 nM, the EC50 [8] was 1.8 ± 0.5 nM and the EC50 [16] was 415 ± 14.5 nM. For the same compound, the EC50 [17] was 134.2 ± 0.3 nM, the EC50 [18] was 393 ± 51.1 nM and the EC50 [19] was 70.2 ± 9 nM. For the same compound, the EC50 [20] was 93 ± 6.1 nM, the EC50 [21] was 610 ± 8.6 nM and the “resistance / loss of potency” value [11] was 17 ×.
With `COCC(C)n1ccn2cc(C(=O)NCc3ccc(F)cc3F)c(=O)c(O)c2c1=O` (centres unmarked) [6k] the EC50 [1] was 34.1 ± 5.4 nM and the EC50 [3] was 5 ± 0.7 nM.
In the case of `COC(Cn1ccn2cc(C(=O)NCc3ccc(F)cc3F)c(=O)c(O)c2c1=O)OC` [6l], the EC50 [1] is reported as 1150 ± 114 nM and the EC50 [3] is reported as 27.7 ± 2.7 nM.
With `COC(CN1CCn2cc(C(=O)NCc3ccc(F)cc3F)c(=O)c(O)c2C1=O)OC` [7l] the EC50 [1] was 394 ± 39 nM, the EC50 [3] was 6.3 ± 0.7 nM and the EC50 ([11]; read-out: EC50 G118R, single-round HIV-1 vector, IN G118R) was 36.4 ± 1.3 nM.
For `O=C(NCc1c(F)cc(F)cc1F)c1cn2c(c(O)c1=O)C(=O)N1[C@H]3CC[C@H](C3)O[C@@H]1C2` [BIC, bictegravir], the EC50 [8] is listed as 2.4 ± 0.4 nM and the “resistance / loss of potency” value [11] is listed as 4 ×.
